From ChEMBL document CHEMBL2390915, “Synthesis and biological evaluation of arctigenin ester and ether derivatives as activators of AMPK” (Bioorg Med Chem, 2013)

The molecules below were run on L6 (assay: Activation of AMPK in rat L6 cells assessed as phosphorylated protein level at 40 uM after 30 mins by Western blot analysis relative to arctigenin).
Format: cell-based
Procedure, shortened: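 L6 myoblasts kept in DMEM + 10% FBS at 37 °C, 5% CO2, then differentiated to myotubes in DMEM + 2% horse serum once 90% confluent. Cells exposed to 40 µM compound for 30 min. Lysates (Tris-HCl pH 7.5, NaCl, Na3VO4, Triton X-100, protease inhibitors) immunoblotted for phospho-AMPK and total AMPK by chemiluminescence. Band intensity × area normalized to total AMPK; three independent experiments.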

Going from `COc1ccc(C[C@H]2COC(=O)[C@@H]2Cc2ccc(OCCc3ccc(Cl)cc3)c(OC)c2)cc1OC` to `COc1ccc(C[C@H]2COC(=O)[C@@H]2Cc2ccc(OCCc3ccc(F)cc3)c(OC)c2)cc1OC`, the fold change (FC) rises from 0.26 to 0.35.

Compared with `COc1cccc(C(=O)Oc2ccc(C[C@H]3C(=O)OC[C@@H]3Cc3ccc(OC)c(OC)c3)cc2OC)c1`, `COc1ccc(C(=O)Oc2ccc(C[C@H]3C(=O)OC[C@@H]3Cc3ccc(OC)c(OC)c3)cc2OC)cc1` is lower in fold change (FC): 0.64 for the first, 0.46 for the second.

First: COc1ccc(CCCOc2ccc(C[C@H]3C(=O)OC[C@@H]3Cc3ccc(OC)c(OC)c3)cc2OC)cc1OC
Second: COc1ccc(CCOc2ccc(C[C@H]3C(=O)OC[C@@H]3Cc3ccc(OC)c(OC)c3)cc2OC)cc1OC
The fold change (FC) of the first is lower: 0.71 for the first, 0.93 for the second.

Compared with `CCOc1ccc(C[C@H]2C(=O)OC[C@@H]2Cc2ccc(OC)c(OC)c2)cc1OC`, `COCCOc1ccc(C[C@H]2C(=O)OC[C@@H]2Cc2ccc(OC)c(OC)c2)cc1OC` is higher in fold change (FC): 0.14 for the first, 0.17 for the second.

Compared with `COc1ccc(C[C@H]2COC[C@@H]2Cc2ccc(OC(=O)c3cccnc3)c(OC)c2)cc1OC`, `COc1cccc(C(=O)Oc2ccc(C[C@H]3COC[C@@H]3Cc3ccc(OC)c(OC)c3)cc2OC)c1` is higher in fold change (FC): 0.71 for the first, 0.82 for the second.

Compared with `COc1cccc(CCOc2ccc(C[C@H]3COC[C@@H]3Cc3ccc(OC)c(OC)c3)cc2OC)c1`, `COc1ccc(CCOc2ccc(C[C@H]3COC[C@@H]3Cc3ccc(OC)c(OC)c3)cc2OC)cc1` is lower in fold change (FC): 1.33 for the first, 0.9 for the second.

Going from `COc1ccc(C[C@H]2COC(=O)[C@@H]2Cc2ccc(OC(=O)c3ccc(OC)c(OC)c3)c(OC)c2)cc1OC` to `COc1ccc(CC(=O)Oc2ccc(C[C@H]3C(=O)OC[C@@H]3Cc3ccc(OC)c(OC)c3)cc2OC)cc1OC`, the fold change (FC) rises from 0.3 to 0.69.

Going from `C/C=C/C(=O)Oc1ccc(C[C@H]2C(=O)OC[C@@H]2Cc2ccc(OC)c(OC)c2)cc1OC` to `COc1ccc(C[C@H]2COC(=O)[C@@H]2Cc2ccc(OC(C)=O)c(OC)c2)cc1OC`, the fold change (FC) rises from 0.86 to 1.11.

First: CCc1cncc(CCOc2ccc(C[C@H]3COC[C@@H]3Cc3ccc(OC)c(OC)c3)cc2OC)c1
Second: COc1ccc(C[C@H]2COC[C@@H]2Cc2ccc(OCCc3cccnc3)c(OC)c2)cc1OC
The fold change (FC) of the first is lower: 0.64 for the first, 0.81 for the second.

Compared with `COc1ccc(C[C@H]2COC(=O)[C@@H]2Cc2ccc(OCCc3ccc4c(c3)OCO4)c(OC)c2)cc1OC`, `COc1cccc(CCOc2ccc(C[C@H]3C(=O)OC[C@@H]3Cc3ccc(OC)c(OC)c3)cc2OC)c1` is higher in fold change (FC): 0.28 for the first, 0.69 for the second.

Compared with `COc1cc(C[C@H]2COC[C@@H]2Cc2ccc(OC)c(OC)c2)ccc1O`, `COc1ccc(C[C@H]2COC[C@@H]2Cc2ccc(OC(C)=O)c(OC)c2)cc1OC` is lower in fold change (FC): 0.49 for the first, 0.26 for the second.

Going from `COc1ccc(C[C@H]2COC(=O)[C@@H]2Cc2ccc(OCCc3ccccc3F)c(OC)c2)cc1OC` to `COc1ccc(C[C@H]2COC(=O)[C@@H]2Cc2ccc(OCCc3ccccc3Cl)c(OC)c2)cc1OC`, the fold change (FC) falls from 0.34 to 0.24.

Compared with `COc1ccc(C[C@H]2COC(=O)[C@@H]2Cc2ccc(OC(=O)c3ccc(F)cc3)c(OC)c2)cc1OC`, `COc1ccc(C[C@H]2COC(=O)[C@@H]2Cc2ccc(OC(=O)c3ccc(C)cc3)c(OC)c2)cc1OC` is lower in fold change (FC): 0.63 for the first, 0.46 for the second.

Compared with `COc1ccc(C[C@H]2COC(=O)[C@@H]2Cc2ccc(OC(=O)CC(C)(C)C)c(OC)c2)cc1OC`, `CCC(=O)Oc1ccc(C[C@H]2C(=O)OC[C@@H]2Cc2ccc(OC)c(OC)c2)cc1OC` is higher in fold change (FC): 0.32 for the first, 0.92 for the second.

First: COc1ccc(CCOc2ccc(C[C@H]3COC[C@@H]3Cc3ccc(OC)c(OC)c3)cc2OC)cc1OC
Second: COc1ccc(CCCOc2ccc(C[C@H]3COC[C@@H]3Cc3ccc(OC)c(OC)c3)cc2OC)cc1OC
The fold change (FC) of the first is higher: 1.45 for the first, 0.97 for the second.

Going from `COc1ccc(C(=O)Oc2ccc(C[C@H]3COC[C@@H]3Cc3ccc(OC)c(OC)c3)cc2OC)cc1` to `COc1ccc(C[C@H]2COC[C@@H]2Cc2ccc(OC(=O)c3ccc(F)cc3)c(OC)c2)cc1OC`, the fold change (FC) rises from 0.25 to 0.37.

Compared with `COc1ccc(CC(=O)Oc2ccc(C[C@H]3COC[C@@H]3Cc3ccc(OC)c(OC)c3)cc2OC)cc1OC`, `COc1ccc(C[C@H]2COC[C@@H]2Cc2ccc(OC(=O)c3ccc(OC)c(OC)c3)c(OC)c2)cc1OC` is lower in fold change (FC): 0.83 for the first, 0.82 for the second.

Compared with `COc1cc(CCOc2ccc(C[C@H]3COC[C@@H]3Cc3ccc(OC)c(OC)c3)cc2OC)cc(OC)c1`, `COc1cc(CCOc2ccc(C[C@H]3C(=O)OC[C@@H]3Cc3ccc(OC)c(OC)c3)cc2OC)cc(OC)c1` is higher in fold change (FC): 0.68 for the first, 0.73 for the second.

First: CCOc1ccc(CCOc2ccc(C[C@H]3C(=O)OC[C@@H]3Cc3ccc(OC)c(OC)c3)cc2OC)cc1OCC
Second: COc1ccc(COc2ccc(C[C@H]3C(=O)OC[C@@H]3Cc3ccc(OC)c(OC)c3)cc2OC)cc1OC
The fold change (FC) of the first is lower: 0.34 for the first, 0.36 for the second.

Compared with `COc1ccc(C[C@H]2COC[C@@H]2Cc2ccc(OCCc3ccc(Cl)cc3)c(OC)c2)cc1OC`, `COc1ccc(C[C@H]2COC[C@@H]2Cc2ccc(OCCc3ccc(F)cc3)c(OC)c2)cc1OC` is higher in fold change (FC): 0.79 for the first, 0.97 for the second.

Compared with `COc1ccc(C[C@H]2COC[C@@H]2Cc2ccc(OC(=O)c3ccco3)c(OC)c2)cc1OC`, `COc1ccc(C[C@H]2COC(=O)[C@@H]2Cc2ccc(OC(=O)c3ccco3)c(OC)c2)cc1OC` is higher in fold change (FC): 0.41 for the first, 0.69 for the second.

`COc1ccc(C[C@H]2COC[C@@H]2Cc2ccc(OC(=O)CC(C)C)c(OC)c2)cc1OC` and `CCCC(=O)Oc1ccc(C[C@H]2COC[C@@H]2Cc2ccc(OC)c(OC)c2)cc1OC` are the same in fold change (FC): 0.25 for the first, 0.25 for the second.

Compared with `COc1ccc(C[C@H]2COC(=O)[C@@H]2Cc2ccc(OC(=O)C(C)C)c(OC)c2)cc1OC`, `COc1ccc(C[C@H]2COC(=O)[C@@H]2Cc2ccc(OC(=O)CC(C)C)c(OC)c2)cc1OC` is lower in fold change (FC): 0.82 for the first, 0.48 for the second.

Going from `COc1ccc(C[C@H]2COC(=O)[C@@H]2Cc2ccc(OC(C)C)c(OC)c2)cc1OC` to `CCCC(=O)Oc1ccc(C[C@H]2C(=O)OC[C@@H]2Cc2ccc(OC)c(OC)c2)cc1OC`, the fold change (FC) rises from 0.2 to 0.94.

Going from `COc1ccc(C[C@H]2COC(=O)[C@@H]2Cc2ccc(OCCc3ccc(C(C)(C)C)cc3)c(OC)c2)cc1OC` to `COc1ccc(CCOc2ccc(C[C@H]3C(=O)OC[C@@H]3Cc3ccc(OC)c(OC)c3)cc2OC)cc1`, the fold change (FC) rises from 0.09 to 0.32.

Compared with `COc1ccccc1CCOc1ccc(C[C@H]2C(=O)OC[C@@H]2Cc2ccc(OC)c(OC)c2)cc1OC`, `COc1ccc(C[C@H]2COC(=O)[C@@H]2Cc2ccc(OCCc3ccccc3)c(OC)c2)cc1OC` is lower in fold change (FC): 0.32 for the first, 0.2 for the second.

Going from `COc1ccc(C[C@H]2COC(=O)[C@@H]2Cc2ccc(OC(=O)c3cccnc3)c(OC)c2)cc1OC` to `COc1ccc(C[C@H]2COC(=O)[C@@H]2Cc2ccc(OC(=O)c3ccccc3)c(OC)c2)cc1OC`, the fold change (FC) falls from 0.87 to 0.81.

Compared with `COc1ccc(C[C@H]2COC[C@@H]2Cc2ccc(OCCc3cc(OC)c(OC)c(OC)c3)c(OC)c2)cc1OC`, `COc1ccc(C[C@H]2COC(=O)[C@@H]2Cc2ccc(OCCc3cc(OC)c(OC)c(OC)c3)c(OC)c2)cc1OC` is lower in fold change (FC): 1.25 for the first, 0.57 for the second.

Going from `COc1ccc(C[C@H]2COC[C@@H]2Cc2ccc(OCCc3ccc(F)c(F)c3)c(OC)c2)cc1OC` to `COc1ccc(C[C@H]2COC[C@@H]2Cc2ccc(OCC(=O)c3ccc(OC)c(OC)c3)c(OC)c2)cc1OC`, the fold change (FC) falls from 0.91 to 0.66.

Compared with `COc1ccc(C[C@H]2COC(=O)[C@@H]2Cc2ccc(OC(=O)C3CC3)c(OC)c2)cc1OC`, `CCCCC(=O)Oc1ccc(C[C@H]2C(=O)OC[C@@H]2Cc2ccc(OC)c(OC)c2)cc1OC` is higher in fold change (FC): 0.62 for the first, 1.16 for the second.

`COc1ccc(C[C@H]2COC[C@@H]2Cc2ccc(OC(=O)C3CCCCC3)c(OC)c2)cc1OC` was tested, and the fold change (FC) was 0.23.
